According to ChEMBL document CHEMBL1629467, “Design and synthesis of novel tetrahydro-2H-Pyrano[3,2-c]pyridazin-3(6H)-one derivatives as potential anticancer agents” (Eur J Med Chem, 2010):

Key:
[1] = tested on: A549; experiment: Growth inhibition of human A549 cells after 48 hrs by sulforhodamine B assay; type: functional, cell-based; conditions: A549, 48 h
Summary of the method: (§1)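 Cells were grown in RPMI-1640 with 10% FBS, penicillin, streptomycin and amphotericin B at 37 °C in 5% CO2, then treated for 48 h in triplicate wells. They were fixed with cold 50% TCA for 1 h at 4 °C, stained with 0.4% SRB in 1% acetic acid for 10 min at RT, and dissolved in 10 mM Tris (pH 10.5) before reading A570. Percent inhibition was calculated against untreated cells after blank subtraction. IC50 is the concentration giving a 50% reduction in net protein increase, reported as mean ± SEM from ≥3 independent runs.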

[2] = tested on: SK-N-SH; experiment: Growth inhibition of human SK-N-SH cells after 48 hrs by sulforhodamine B assay; type: functional, cell-based; summary of the method: as §1
[3] = tested on: SK-BR-3; experiment: Growth inhibition of human SK-BR-3 cells after 48 hrs by sulforhodamine B assay; type: functional, cell-based; conditions: SK-BR-3, 48 h; summary of the method: as §1
[4] = tested on: HCT-116; experiment: Growth inhibition of human HCT116 cells after 48 hrs by sulforhodamine B assay; type: functional, cell-based; conditions: HCT-116, 48 h; summary of the method: as §1
[5] = tested on: DU-145; experiment: Growth inhibition of human DU145 cells after 48 hrs by sulforhodamine B assay; type: functional, cell-based; conditions: DU-145, 48 h; summary of the method: as §1
[6] = tested on: SK-BR-3; experiment: Selectivity ratio of IC50 for human SK-BR-3 cells to IC50 for human A549 cells; type: functional
[7] = tested on: SK-N-SH; experiment: Selectivity ratio of IC50 for human SK-BR-3 cells to IC50 for human SK-N-SH cells; type: functional
[8] = tested on: SK-BR-3; experiment: Selectivity ratio of IC50 for human SK-BR-3 cells to IC50 for human HCT116 cells; type: functional
[9] = tested on: SK-BR-3; experiment: Selectivity ratio of IC50 for human SK-BR-3 cells to IC50 for human DU145 cells; type: functional
[10] = Growth inhibition of human MCF10A cells after 48 hrs by sulforhodamine B assay; type: cell-based; conditions: MCF-10A; summary of the method: as §1
[11] = Cytotoxicity against human MCF10A cells at 0.1 uM after 72 hrs by MTT assay; type: cell-based; conditions: mcf-10a
Summary of the method: (§2)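 Cells were plated in 96-well plates with medium and treated after 24 h with five test concentrations, each in triplicate, for 72 h. They were then washed with PBS, and fresh medium plus MTT (stock 3 mg/mL in PBS) was added for 4 h at 37 °C. Formazan was dissolved in DMSO for 30 min, absorbance was read, and the data were converted to % cell viability.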

[12] = Cytotoxicity against human MCF10A cells at 0.3 uM after 72 hrs by MTT assay; type: cell-based; conditions: mcf-10a; summary of the method: as §2
[13] = Cytotoxicity against human MCF10A cells at 10 uM after 72 hrs by MTT assay; type: cell-based; conditions: mcf-10a; summary of the method: as §2
[14] = tested on: SK-BR-3; experiment: Selectivity for human SK-BR-3 cells over human MCF10A cells
[15] = Cytotoxicity against human MCF10A cells at 3 uM after 72 hrs by MTT assay; type: cell-based; conditions: mcf-10a; summary of the method: as §2
[16] = Cytotoxicity against human MCF10A cells at 1 uM after 72 hrs by MTT assay; type: cell-based; conditions: mcf-10a; summary of the method: as §2

SMILES | IC50 [1] [µM] | IC50 [2] [µM] | IC50 [3] [µM] | IC50 [4] [µM] | IC50 [5] [µM] | Selectivity ratio [6] | Selectivity ratio [7] | Selectivity ratio [8] | Selectivity ratio [9] | IC50 [10] [µM] | Activity [11] | Activity [12] | Activity [13] | Ratio [14] | Selectivity ratio [14] | Activity [15] | Activity [16]
CO[C@@H]1CC=C2NN(c3ccc(Cl)cc3)C(=O)C[C@]2(C)O1 | 25.5 | 31.7 | 28.7 | 35.7 | 24.2 |  |  |  |  |  |  |  |  |  |  |  | 
CO[C@@H]1CC=C2NN(c3ccc(C)cc3)C(=O)C[C@]2(C)O1 | 21.5 | 25.3 | 29.7 | 28.7 | 23.2 |  |  |  |  |  |  |  |  |  |  |  | 
COc1cc(OC)cc(N2NC3=CC[C@@H](OC)O[C@@]3(C)CC2=O)c1 | 6.15 | 23.7 | 5.7 | 24.3 | 22.2 | 5 |  |  |  |  |  |  |  |  |  |  | 
CO[C@@H]1CC=C2NN(c3cc4ccccc4[nH]3)C(=O)C[C@]2(C)O1 | 3.92 | 19.5 | 4.1 | 18.3 | 14.4 | 5 |  |  |  |  |  |  |  |  |  |  | 
CO[C@@H]1CC=C2NN(c3cc(Cl)cc(Cl)c3)C(=O)C[C@]2(C)O1 | 17.5 | 20.2 | 18.8 | 19.4 | 21.3 |  |  |  |  |  |  |  |  |  |  |  | 
CO[C@@H]1CC=C2NN(c3cccnc3)C(=O)C[C@]2(C)O1 | 14.3 | 19 | 15.2 | 17.1 | 16.4 |  |  |  |  |  |  |  |  |  |  |  | 
CO[C@@H]1CC=C2NN(c3cncnc3)C(=O)C[C@]2(C)O1 | 4.1 | 16.6 | 3.4 | 15.1 | 17.1 | 5 |  |  |  |  |  |  |  |  |  |  | 
COc1cc(OC)cc(N2NC3=CC[C@@H](OC)O[C@@]3(c3ccccc3)CC2=O)c1 | 17.2 | 19.5 | 1.2 | 18.1 | 18.3 |  |  |  |  |  |  |  |  |  |  |  | 
CO[C@@H]1CC=C2NN(c3cc(F)cc(Cl)c3)C(=O)C[C@]2(c2ccccc2)O1 | 14.1 | 17.4 | 17.6 | 16.2 | 16.1 |  |  |  |  |  |  |  |  |  |  |  | 
CO[C@@H]1CC=C2NN(c3ccc(C)cc3)C(=O)C[C@]2(c2ccccc2)O1 | 8.11 | 11.1 | 9.2 | 10.5 | 11.2 |  |  |  |  |  |  |  |  |  |  |  | 
COc1ccc(N2NC3=CC[C@@H](OC)O[C@@]3(c3ccccc3)CC2=O)cc1 | 7.1 | 10.4 | 8.4 | 11.3 | 10.1 |  |  |  |  |  |  |  |  |  |  |  | 
CO[C@@H]1CC=C2NN(c3cncnc3)C(=O)C[C@]2(c2ccccc2)O1 | 5.2 | 8.2 | 5.3 | 9.13 | 7.33 |  |  |  |  |  |  |  |  |  |  |  | 
CO[C@@H]1CC=C2NN(c3cc4ccccc4[nH]3)C(=O)C[C@]2(c2ccccc2)O1 | 8.67 | 9.1 | 0.53 | 8.2 | 7.9 | 20 | 20 | 20 | 20 | > 38 |  |  |  |  |  |  | 
CO[C@@H]1CC=C2NN(c3cc(Cl)cc(Cl)c3)C(=O)C[C@]2(c2ccncc2)O1 | 7.5 | 8.3 | 5.5 | 9.1 | 7.6 |  |  |  |  |  |  |  |  |  |  |  | 
CO[C@@H]1CC=C2NN(c3ccc(C)cc3)C(=O)C[C@]2(c2ccncc2)O1 | 5.9 | 8.1 | 6.2 | 7.4 | 7.1 |  |  |  |  |  |  |  |  |  |  |  | 
COc1cc(OC)cc(N2NC3=CC[C@@H](OC)O[C@@]3(c3ccncc3)CC2=O)c1 | 6.22 | 6.4 | 0.21 | 6.5 | 5.9 | 30 | 30 | 30 | 30 | > 51 | Non-toxic | Non-toxic | Non-toxic | 290 | 290 | Non-toxic | Non-toxic
CO[C@@H]1CC=C2NN(c3cc4ccccc4[nH]3)C(=O)C[C@]2(c2ccncc2)O1 | 4.05 | 3.9 | 0.15 | 4.35 | 4.1 | 30 | 30 | 30 | 30 | > 55 | Non-toxic | Non-toxic | Non-toxic | 290 | 290 | Non-toxic | Non-toxic
